Bioassay records deposited in PubChem by The Scripps Research Institute Molecular Screening Center.
pPAFAH FP inh: pPAFAH enzyme inhibitors, primary screen, biochemical, fluorescence polarization, human; 330,000 tested, 1.5% active; recombinant pPAFAH, FP-rhodamine probe fluorescence polarization; AID 463082, 2010; inhibition, % at 3.39 µM;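 active means inhibition above the mean inhibition across the screen plus 3 SD, cut at about 25% in these data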;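 further: inhibitors block binding of the rhodamine activity-based probe so polarization drops; 0% = enzyme with DMSO and 100% = wells lacking pPAFAH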
PAFAH2 FP inh: PAFAH2 enzyme inhibitors, primary screen, biochemical, fluorescence polarization, human; 340,000 tested, 0.99% active; Platelet-activating factor acetylhydrolase 2, cytoplasmic (Homo sapiens), Q99487; recombinant PAFAH2, FP-rhodamine activity probe; inhibition, % at 3.39 µM;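 active means inhibition above the mean over all tested compounds plus 3 SD, cut at about 30% in these data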;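 further: inhibitors block probe labeling of enzyme so polarization drops; 0% = enzyme with DMSO and 100% = wells lacking PAFAH2 protein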
PAFAH1B2 FP inh: PAFAH1B2 enzyme inhibitors, primary screen, biochemical, fluorescence polarization, human; Platelet-activating factor acetylhydrolase IB subunit alpha2 (Homo sapiens), P68402; recombinant PAFAH1B2, FP-rhodamine activity probe; inhibition, % at 3.39 µM; 340,000 tested, 1.2% active; AID 492953, 2010;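 active means inhibition above the mean of all tested compounds plus 3 SD, cut at about 24% in these data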;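 further: 0% = enzyme with DMSO and 100% = wells lacking PAFAH1B2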
PAFAH1B3 inh: PAFAH1B3 enzyme inhibitors, primary screen, biochemical, fluorescence polarization, human; inhibition, % at 3.39 µM; 340,000 tested, 0.28% active; Platelet-activating factor acetylhydrolase IB subunit alpha1 (Homo sapiens), Q15102; recombinant PAFAH1B3, FP-rhodamine probe;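 active means inhibition above the screen-wide average of all tested compounds plus 3 SD, cut at about 25% in these data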;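 further: 0% = enzyme with DMSO only and 100% = wells lacking PAFAH1B3 protein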
Target sequence (Q15102 whole entry, looked up): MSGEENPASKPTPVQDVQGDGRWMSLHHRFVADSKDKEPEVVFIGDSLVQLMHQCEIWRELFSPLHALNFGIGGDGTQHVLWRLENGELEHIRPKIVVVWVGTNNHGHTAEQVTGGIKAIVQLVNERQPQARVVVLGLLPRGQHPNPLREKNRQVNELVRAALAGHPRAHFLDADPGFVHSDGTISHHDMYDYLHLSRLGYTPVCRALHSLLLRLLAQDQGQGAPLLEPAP
ABHD4 inh: ABHD4 inhibitors, primary screen, biochemical, fluorescence polarization, mouse | (Lyso)-N-acylphosphatidylethanolamine lipase (Mus musculus), Q8VD66 | purified mABHD4, FP-Rh probe fluorescence polarization | 370,000 tested, 0.54% active | inhibition, % at 8.92 µM | AID 720543, 2013;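 active means inhibition exceeding the mean over every tested compound plus 3 SD, cut at about 30% in these data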;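 further: 0% = plate median of compound wells and 100% = S159A mutant with DMSO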
Target sequence (Q8VD66 whole entry, looked up): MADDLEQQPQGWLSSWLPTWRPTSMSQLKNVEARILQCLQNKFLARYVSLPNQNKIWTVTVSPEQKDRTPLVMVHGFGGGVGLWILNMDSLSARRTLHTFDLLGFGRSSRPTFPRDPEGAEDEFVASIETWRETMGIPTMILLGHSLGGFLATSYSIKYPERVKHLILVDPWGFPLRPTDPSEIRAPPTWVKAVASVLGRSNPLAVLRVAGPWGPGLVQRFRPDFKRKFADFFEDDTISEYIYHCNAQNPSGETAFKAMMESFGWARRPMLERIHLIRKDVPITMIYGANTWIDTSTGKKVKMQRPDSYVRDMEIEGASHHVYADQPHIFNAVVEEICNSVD
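Assay system: mABHD4 protein; medium: HEPES pH 7.0, NaCl, Pluronic buffer; dosing: 8.92 µM, single dose; schedule: 45 min + 60 min at 25 °C; signal: FP readout, ex 525 nm / em 598 nm; read-out: normalized percent inhibition of probe labeling; repeats: single replicate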
HTRA1 inh: HTRA1 serine protease inhibitors, primary screen, biochemical, fluorescence polarization, HTS; Q92743; recombinant HTRA1, FP-rhodamine activity-based probe; inhibition, % at 5.96 µM; 340,000 tested, 0.5% active; AID 504803, 2011; in the data active means inhibition above about 36%;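 further: 0% = enzyme with DMSO and 100% = wells lacking enzyme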
PAFAH2 confirm: PAFAH2 enzyme inhibitors, confirmation, biochemical, fluorescence polarization, human; 2,300 tested, 65% active; AID 493030, 2011; recombinant PAFAH2, FP-rhodamine activity probe; shares compounds with PAFAH2 FP inh; inhibition, % at 3.39 µM;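 active means mean inhibition over three repeats above a set limit taken from the earlier primary screen, cut at about 30% in these data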;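 further: inhibitor blocks binding of rhodamine activity probe so polarization falls; 0% = enzyme with DMSO and 100% = wells lacking PAFAH2 protein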
The depositor's hits bear a star; . = not tested or not shown. The list is not random: actives were taken first. Their share in the collection is about 2.8%.

SMILES | pPAFAH FP inh | PAFAH2 FP inh | PAFAH1B2 FP inh | PAFAH1B3 inh | ABHD4 inh | HTRA1 inh | PAFAH2 confirm
Cc1cccc(C(=O)O/N=C(\N)Cc2cccc3ccccc23)c1 | 7 | 75* | 5 | -2 | . | 29 | 74*
C=CCn1c(O)c(C=Nc2ccc(Cc3ccncc3)cc2)c(=O)[nH]c1=S | 9 | 32* | 7 | 4 | 0 | 2 | 21
Nc1[nH]c2cc(Cl)ccc2c1C(=O)NCCc1ccc(Cl)cc1 | . | . | . | . | 19 | . | .
CCCOc1ccc2c3c(c(=O)oc2c1OCCC)CCCC3 | 5 | 35* | 0 | -7 | 0 | -25 | 19
CC1CCN(C(=O)COC(=O)c2ccc3c(c2)OCO3)CC1 | 0 | 39* | -5 | 6 | 4 | 3 | 19
CCc1ccc2c(c1)NC(=O)C2(C)Cc1ccc(F)cc1 (stereo unspecified) | . | . | . | . | 24 | . | .
O=C(COC(=O)/C=C/c1ccccc1)NCc1ccccc1Cl | 0 | 71* | 1 | 14 | 3 | -11 | 70*
CC(C)(C)OC(=O)n1cc(C(=O)c2ccccc2O)cn1 | 0 | 84* | 0 | 8 | -5 | 0 | 69*
COc1ccc(C2CC(c3ccccc3)=NN2C(=O)COC(=O)c2cc(S(=O)(=O)N3CCOCC3)ccc2F)cc1 (stereo unspecified) | 2 | 48* | 6 | -5 | 1 | -11 | 51*
CC(=O)NC(c1cc(F)c2cccnc2c1O)C1CC1 (stereo unspecified) | 0 | 1 | 8 | 8 | 2 | 16 | .
O=C(N/N=C/c1ccc(O)cc1)c1ccncc1 | 8 | -3 | 1 | 8 | -4 | 5 | .
CCOC(=O)[C@@]12CCCC=C1N(CCc1ccc(Cl)cc1)C(=O)[C@H]2CC(=O)N1CCN(C(=O)c2ccco2)CC1 | . | . | . | . | -2 | . | .
COc1cc(C)c2c(c1C=O)Oc1c(c(C)c(O)c3c1C(O)OC3=O)OC2=O (stereo unspecified) | 7 | 49* | 1 | 3 | 26 | 8 | 25
CC(C)(C)NC(=O)COC(=O)c1ccc(O)cc1 | 4 | 64* | 0 | 1 | 2 | 10 | 53*
C=CCN1C=C2C(=O)C(C)(OC(=O)c3cccs3)C(=O)C=C2C=C1CCCC(=O)OC (stereo unspecified) | 1 | 1 | 3 | 1 | 12 | 6 | .
O=C(COC(=O)/C=C/c1cccc(F)c1)Nc1ccccc1 | 10 | 76* | 3 | 12 | 0 | 8 | 82*
COc1ccc(C(=O)OCn2nnc3ccccc3c2=O)cc1[N+](=O)[O-] | -1 | 15 | 4 | 5 | -5 | 1 | .
Cc1ccc(-c2ccc(S(=O)(=O)NCC3CCCO3)cc2)cc1 (stereo unspecified) | 8 | 15 | 5 | 4 | -12 | -4 | .
COc1ccc(C(=O)OCC(=O)NCC2CCCO2)c(F)c1 (stereo unspecified) | 8 | 38* | 3 | 4 | 4 | 3 | 34*
O=C1NC(=Nc2ccccc2)SC1Cc1ccccc1 (stereo unspecified) | 4 | . | . | . | -5 | . | .
CCOC(=O)c1ccccc1NC(=O)COC(=O)c1ccc(OCC(=O)N2CCOCC2)c(OCC)c1 | . | 35* | -5 | -1 | 1 | 3 | 24
COc1ccc(N(CC(=O)Nc2cc(C)ccc2C)S(=O)(=O)c2c(C)noc2C)cc1 | 8 | 10 | 5 | 8 | -1 | -8 | .
CCOC(=O)C1CCN(C(=O)C(C)(C)NC(=O)Nc2ccc(OC)c(Cl)c2)CC1 | . | . | . | . | 0 | . | .
COc1ccc(C(=O)CSc2nnc(-c3ccccc3)n2-c2ccc(Cl)cc2)cc1 | . | . | . | . | -2 | . | .
O=C(CSc1cccc[n+]1[O-])C12CC3CC(CC(C3)C1)C2 | 7 | 48* | 6 | 4 | 5 | 5 | 46*
SMILES | pPAFAH FP inh | PAFAH2 FP inh | PAFAH1B2 FP inh | PAFAH1B3 inh | ABHD4 inh | HTRA1 inh | PAFAH2 confirm
CC1CCN(S(=O)(=O)c2ccc(NC(=O)C3CCCCC3C(=O)O)cc2)CC1 (stereo unspecified) | . | 6 | 6 | 3 | . | -3 | .
CCC[C@H]1[C@@H](OC(=O)NCc2ccccc2)CC[C@@]23CCCN2C(=O)CCC[C@@H]13 | . | . | . | . | 7 | . | .
Cc1ccc2nc(-c3ccccc3)oc(=O)c2c1 | 1 | 86* | 0 | 4 | 4 | 7 | 69*
O=C(CSc1nc2ccccc2nc1N1CCOCC1)N1CCN(S(=O)(=O)c2cccc([N+](=O)[O-])c2)CC1 | . | . | . | . | 4 | . | .
O=C(COC(=O)c1cccs1)Nc1ccc(F)c(F)c1 | 9 | 79* | -1 | 4 | -1 | 5 | 81*
O=C(O)CCCN1C(=O)/C(=C/c2ccc(-c3nc4ccccc4s3)o2)SC1=S | 19 | 50* | 15 | 6 | 20 | 3 | 51*
O=C(c1cc(-c2ccccc2Cl)on1)N1CCCC1 | 0 | 36* | 2 | 5 | -1 | -2 | 35*
CCC(=O)OCC(=O)Nc1cc(C)c(C)cc1[N+](=O)[O-] | 1 | 15 | 9 | 0 | 0 | 0 | .
Cc1ccc(Cn2c(C(C)Nc3nc(-c4ccc(Cl)c([N+](=O)[O-])c4)cs3)nc3cc(C(F)(F)F)ccc32)cc1 (stereo unspecified) | -4 | 1 | -2 | -11 | -4 | -25 | .
Cc1ccc(OCCC(=O)OCC(=O)NC2CCCCC2)cc1 | . | . | . | . | 2 | 0 | .
CC1CCN(C(=O)COC(=O)c2ccc3c(c2)OCCO3)CC1 | 12 | 46* | 4 | 10 | -2 | -1 | 30*
CCOC(=O)c1c(C)[nH]c(C(=O)OCc2ccc(F)cc2)c1C | . | 6 | 2 | 8 | -2 | -8 | .
Cc1ccc(C(=O)OCC(=O)NCc2ccco2)cc1 | 3 | 45* | 1 | 2 | -6 | 0 | 37*
CCOC(=O)C1(Cc2ccccc2)CCN(C2Cc3ccccc3C2)CC1 | 7 | 33* | 0 | 5 | 6 | -10 | 8
COc1ccccc1NS(=O)(=O)c1ccc(C(=O)Nc2ncccc2O)cc1 | 3 | 55* | 6 | 3 | . | -2 | 46*
COCCCNC(=O)C[C@H]1C[C@@]2(C(=O)OC)C(=C[C@H](COCc3ccccc3)O[C@@H]2C)N(CCc2ccc(OC)c(OC)c2)C1=O | . | . | . | . | 1 | . | .
